The source of these data is PubChem BioAssay AID652286 (Sanford-Burnham Center for Chemical Genomics, 2013).

The structures appear in SMILES notation. Where “and” joins values, the source holds several entries; their conditions need not be identical. Equal entries are not always repeated. Calls of active or inactive are those of the source.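 How the source made its calls: active means compounds halving thioesterase enzyme activity at 20 µM or lower; inactive means the rest.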

Chain of Fatty acid synthase (Homo sapiens) (P49327 whole entry, looked up, the tested form may be a part): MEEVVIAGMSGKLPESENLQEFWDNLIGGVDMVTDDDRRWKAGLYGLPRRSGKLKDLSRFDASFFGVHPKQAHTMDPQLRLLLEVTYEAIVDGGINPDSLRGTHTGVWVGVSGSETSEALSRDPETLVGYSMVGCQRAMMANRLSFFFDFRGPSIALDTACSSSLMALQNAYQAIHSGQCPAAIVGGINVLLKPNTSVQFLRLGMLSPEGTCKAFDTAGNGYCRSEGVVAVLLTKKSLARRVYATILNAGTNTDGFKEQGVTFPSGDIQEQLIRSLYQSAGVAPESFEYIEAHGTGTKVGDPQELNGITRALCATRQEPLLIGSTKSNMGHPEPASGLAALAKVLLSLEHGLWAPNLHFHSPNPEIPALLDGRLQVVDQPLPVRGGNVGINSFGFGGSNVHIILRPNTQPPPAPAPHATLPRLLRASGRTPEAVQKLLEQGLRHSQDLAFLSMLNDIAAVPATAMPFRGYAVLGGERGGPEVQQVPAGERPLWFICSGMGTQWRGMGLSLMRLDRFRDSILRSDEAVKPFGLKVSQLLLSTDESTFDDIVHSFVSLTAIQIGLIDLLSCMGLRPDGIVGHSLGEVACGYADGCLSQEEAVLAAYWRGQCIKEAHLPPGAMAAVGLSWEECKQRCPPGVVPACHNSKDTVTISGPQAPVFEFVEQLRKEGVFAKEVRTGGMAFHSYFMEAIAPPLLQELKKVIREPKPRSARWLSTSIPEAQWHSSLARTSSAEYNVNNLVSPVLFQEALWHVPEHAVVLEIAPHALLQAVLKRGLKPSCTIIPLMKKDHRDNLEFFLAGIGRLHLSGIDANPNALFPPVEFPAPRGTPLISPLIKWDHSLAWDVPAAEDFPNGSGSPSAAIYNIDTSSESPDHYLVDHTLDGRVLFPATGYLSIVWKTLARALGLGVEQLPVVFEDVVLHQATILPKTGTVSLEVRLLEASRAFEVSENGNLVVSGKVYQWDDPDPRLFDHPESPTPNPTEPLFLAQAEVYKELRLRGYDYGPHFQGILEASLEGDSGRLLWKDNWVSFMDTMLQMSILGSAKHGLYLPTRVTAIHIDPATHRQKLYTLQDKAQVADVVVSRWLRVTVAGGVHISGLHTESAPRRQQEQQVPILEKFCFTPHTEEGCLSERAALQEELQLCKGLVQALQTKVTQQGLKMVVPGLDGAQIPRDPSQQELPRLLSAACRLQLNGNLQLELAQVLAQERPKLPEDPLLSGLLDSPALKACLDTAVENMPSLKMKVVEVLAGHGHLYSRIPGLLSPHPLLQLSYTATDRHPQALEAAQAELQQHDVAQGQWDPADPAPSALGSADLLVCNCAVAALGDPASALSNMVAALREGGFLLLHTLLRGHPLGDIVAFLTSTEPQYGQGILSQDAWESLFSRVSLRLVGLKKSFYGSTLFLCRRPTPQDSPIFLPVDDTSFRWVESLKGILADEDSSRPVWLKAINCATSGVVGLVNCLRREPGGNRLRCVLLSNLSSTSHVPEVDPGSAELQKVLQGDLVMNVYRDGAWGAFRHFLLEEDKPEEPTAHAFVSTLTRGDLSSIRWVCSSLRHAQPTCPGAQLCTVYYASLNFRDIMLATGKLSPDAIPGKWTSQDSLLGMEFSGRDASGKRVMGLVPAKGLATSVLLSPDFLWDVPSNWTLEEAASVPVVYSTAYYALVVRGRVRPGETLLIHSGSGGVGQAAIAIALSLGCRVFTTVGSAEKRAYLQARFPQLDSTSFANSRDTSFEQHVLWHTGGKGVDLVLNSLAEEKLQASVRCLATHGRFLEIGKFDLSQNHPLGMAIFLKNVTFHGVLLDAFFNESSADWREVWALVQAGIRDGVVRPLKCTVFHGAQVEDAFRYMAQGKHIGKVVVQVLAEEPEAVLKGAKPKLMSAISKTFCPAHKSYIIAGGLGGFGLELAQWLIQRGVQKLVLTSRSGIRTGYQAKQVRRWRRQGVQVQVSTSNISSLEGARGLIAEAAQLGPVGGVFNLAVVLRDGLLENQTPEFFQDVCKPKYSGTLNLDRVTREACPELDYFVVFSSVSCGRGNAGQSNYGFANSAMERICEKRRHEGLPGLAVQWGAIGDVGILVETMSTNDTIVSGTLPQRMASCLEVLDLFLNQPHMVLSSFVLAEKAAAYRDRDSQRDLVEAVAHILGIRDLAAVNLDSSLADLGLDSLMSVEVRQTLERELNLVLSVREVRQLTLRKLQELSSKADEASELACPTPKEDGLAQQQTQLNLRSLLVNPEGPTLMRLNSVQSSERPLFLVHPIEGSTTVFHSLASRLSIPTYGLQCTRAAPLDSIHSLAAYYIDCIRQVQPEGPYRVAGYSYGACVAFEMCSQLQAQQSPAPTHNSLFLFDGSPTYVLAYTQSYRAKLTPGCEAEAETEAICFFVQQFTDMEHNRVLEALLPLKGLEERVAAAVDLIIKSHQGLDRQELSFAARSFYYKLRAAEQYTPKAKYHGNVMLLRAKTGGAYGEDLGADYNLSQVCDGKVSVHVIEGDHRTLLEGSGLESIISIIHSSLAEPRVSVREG

This experiment has as its target Fatty acid synthase (Homo sapiens) (UniProt P49327). Put plainly: inhibition of FAS-TE enzyme activity – biochemical, kinetic fluorescence, OMFH substrate, round 2, powder samples, SAR follow-up (AID 652286). As to conditions: recombinant FAS-TE, OMFH fluorogenic substrate. In short, it runs like this:
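Material: fatty acid synthase thioesterase domain (FAS-TE) enzyme; medium: 100 mM Tris-HCl pH 7.5, 50 mM NaCl, 500 mM sarcosine, TCEP, Brij35; reagent: OMFH fluorogenic substrate (2x stock 60 µM); timing: kinetic reads every 10 min at room temperature; technique: kinetic fluorescence intensity, excitation 480 nm, emission 540 nm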
Turning to `CCC(CC)C(=O)Nc1nc(-c2ccc(S(=O)(=O)N3CCC(C)CC3)cc2)cs1`, the IC50 (usually the concentration at which inhibition is half-maximal) is 1820 nM. For `CCC(C)C(=O)Nc1nc(-c2ccc(S(=O)(=O)N3CCCC3)cc2)cs1` (stereo not drawn), the half-maximal inhibitory concentration (IC50) is 141 nM. As to `CCCCCC(=O)Nc1nc(-c2ccc(S(=O)(=O)N3CCCC3)cc2)cs1`, the IC50 was 137 nM.

With `CCCCCCC(=O)Nc1nc(-c2ccc(S(=O)(=O)N3CCCCC3C)cc2)cs1` (stereo not drawn), the 50% inhibitory concentration (IC50) is 4430 nM.

Turning to `Cn1c(SCC(=O)Nc2ncc(C(F)(F)F)cc2Cl)nnc1-c1ccc(Cl)cc1`, the IC50 is 682 nM. The value for `CCC(C)C(=O)Nc1nc(-c2ccc(S(=O)(=O)N3CCCCC3C)cc2)cs1` (stereo not drawn) was 278 nM. Regarding `CN(Cc1ccc(C(C)(C)C)cc1)C(=O)Cc1ccc(S(=O)(=O)N2CCOCC2)s1`, the IC50 was 365 nM.

In the case of `CC(C)CC(=O)Nc1nc(-c2ccc(S(=O)(=O)N3CCC(C)CC3)cc2)cs1`, the IC50 entry was “inactive”. With `CCC(CC)C(=O)Nc1nc(-c2ccc(S(=O)(=O)N3CCCC3)cc2)cs1`, the half-inhibitory concentration (IC50) was 254 nM.

As for `CCCCC(=O)Nc1nc(-c2ccc(S(=O)(=O)N3CCOCC3)cc2)cs1`, the IC50 is 201 nM.

As for `CCCCCCC(=O)Nc1nc(-c2ccc(S(=O)(=O)N3CCCC3)cc2)cs1`, the half-inhibitory concentration (IC50) was 874 nM. With `CCCCCC(=O)Nc1nc(-c2ccc(S(=O)(=O)N3CCCCC3C)cc2)cs1` (stereo not drawn), the concentration for half-maximal inhibition (IC50) is 552 nM. For the compound `CCCCCCC(=O)Nc1nc(-c2ccc(S(=O)(=O)N3CCC(C)CC3)cc2)cs1`, the IC50 is 5850 nM. The value for `CCCCCCCCCCC[C@H](C[C@@H]1OC(=O)[C@H]1CCCCCC)OC(=O)[C@@H](NC=O)C(C)C` was 122 nM. For `CCC(C)C(=O)Nc1nc(-c2ccc(S(=O)(=O)N3CCC(C)CC3)cc2)cs1` (stereo not drawn), the half-inhibitory concentration (IC50) is 405 nM. For `CCCCCC(=O)Nc1nc(-c2ccc(S(=O)(=O)N3CCC(C)CC3)cc2)cs1`, the IC50 was 762 nM. For the compound `CCC(C)C(=O)Nc1nc(-c2ccc(S(=O)(=O)N(CC)CC)cc2)cs1` (stereo not drawn), the IC50 was 1060 nM and 152 nM.

With `CC(C)CC(=O)Nc1nc(-c2ccc(S(=O)(=O)N3CCCC3)cc2)cs1`, the half-inhibitory concentration (IC50) was 1640 nM. Turning to `CCC(CC)C(=O)Nc1nc(-c2ccc(S(=O)(=O)N(CC)CC)cc2)cs1`, the IC50 is 343 nM. With `CCCCCCC(=O)Nc1nc(-c2ccc(S(=O)(=O)N(CC)CC)cc2)cs1` the figure was 1400 nM; with `CCCCCC(=O)Nc1nc(-c2ccc(S(=O)(=O)N(CC)CC)cc2)cs1`, 190 nM; with `CC1CCN(S(=O)(=O)c2ccc(-c3csc(NC(=O)C(C)C)n3)cc2)CC1`, 489 nM. Consider `CCCCC(=O)Nc1nc(-c2ccc(S(=O)(=O)N3CCCCC3C)cc2)cs1` (stereo not drawn), for which the half-maximal inhibitory concentration (IC50) was 358 nM.
